Laboratory results: ChEMBL document CHEMBL1140162, “3-amino-7-phthalazinylbenzoisoxazoles as a novel class of potent, selective, and orally available inhibitors of p38alpha mitogen-activated protein kinase” (J Med Chem, 2008)

What was measured:
THP-1 = assay: Inhibition of LPS-induced TNFalpha production in human THP1 cells after 3 hrs; assay type: functional, cell-based; details: THP-1, 3 h
Blood = assay: Inhibition of TNF-induced IL8 production in human whole blood; assay type: functional, tissue-based
[1] = target: T1, Mitogen-activated protein kinase 14 (Homo sapiens, UniProt Q16539); assay: Inhibition of human recombinant GST-tagged p38alphaMAPK-induced ATF2 phosphorylation
T1 sequence (Q16539 whole entry): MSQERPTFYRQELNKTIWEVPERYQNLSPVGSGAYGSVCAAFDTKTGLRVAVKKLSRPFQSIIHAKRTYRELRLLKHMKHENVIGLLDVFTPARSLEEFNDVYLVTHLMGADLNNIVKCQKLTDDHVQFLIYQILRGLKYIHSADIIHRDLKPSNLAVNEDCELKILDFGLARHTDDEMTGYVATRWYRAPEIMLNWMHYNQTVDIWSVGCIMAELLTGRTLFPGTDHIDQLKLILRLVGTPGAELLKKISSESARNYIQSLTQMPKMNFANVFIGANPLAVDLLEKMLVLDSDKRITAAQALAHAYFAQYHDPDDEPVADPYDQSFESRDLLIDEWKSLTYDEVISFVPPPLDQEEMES

Cytochrome P450 3A4 = Cytochrome P450 3A4 (Homo sapiens, UniProt P08684); assay: Inhibition of CYP3A4 in human liver microsomes; assay type: ADME, Microsome
Sequence of Cytochrome P450 3A4 (P08684 whole entry): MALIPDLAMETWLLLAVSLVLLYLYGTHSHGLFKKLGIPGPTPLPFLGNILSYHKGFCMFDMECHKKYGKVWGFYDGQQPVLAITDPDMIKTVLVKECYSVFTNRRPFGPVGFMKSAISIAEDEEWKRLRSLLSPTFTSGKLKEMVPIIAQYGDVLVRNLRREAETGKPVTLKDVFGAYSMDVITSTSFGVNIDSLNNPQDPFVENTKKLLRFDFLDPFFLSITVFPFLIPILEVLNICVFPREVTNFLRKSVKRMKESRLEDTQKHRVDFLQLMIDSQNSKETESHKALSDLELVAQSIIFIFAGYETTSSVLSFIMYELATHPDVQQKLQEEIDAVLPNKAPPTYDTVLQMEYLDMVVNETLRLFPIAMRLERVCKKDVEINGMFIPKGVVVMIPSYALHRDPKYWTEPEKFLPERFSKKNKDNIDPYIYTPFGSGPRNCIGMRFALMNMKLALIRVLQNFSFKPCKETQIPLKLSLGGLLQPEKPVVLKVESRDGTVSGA

Cytochrome P450 2D6 = Cytochrome P450 2D6 (Homo sapiens, UniProt P10635); assay: Inhibition of CYP2D6; assay type: ADME
Sequence of Cytochrome P450 2D6 (P10635 whole entry): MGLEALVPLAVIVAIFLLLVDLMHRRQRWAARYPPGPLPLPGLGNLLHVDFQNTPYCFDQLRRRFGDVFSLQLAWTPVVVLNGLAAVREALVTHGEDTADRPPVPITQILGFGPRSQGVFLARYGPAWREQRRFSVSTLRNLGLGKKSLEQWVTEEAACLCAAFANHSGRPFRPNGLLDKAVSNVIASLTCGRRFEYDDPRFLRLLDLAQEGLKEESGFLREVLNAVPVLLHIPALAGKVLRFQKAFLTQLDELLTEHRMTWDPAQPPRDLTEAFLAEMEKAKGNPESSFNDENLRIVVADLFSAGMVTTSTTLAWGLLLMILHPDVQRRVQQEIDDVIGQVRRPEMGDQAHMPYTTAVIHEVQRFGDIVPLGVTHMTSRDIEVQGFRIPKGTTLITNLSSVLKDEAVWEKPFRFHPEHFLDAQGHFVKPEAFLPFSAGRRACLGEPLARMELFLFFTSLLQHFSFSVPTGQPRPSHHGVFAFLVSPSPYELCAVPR

[2] = Volume of distribution in Sprague-Dawley rat at 2 mg/kg, iv; assay type: ADME, organism-based; parameters: dose 2 mg/kg, route intravenous; details: in vivo
Procedure, shortened: (§1)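 Sprague-Dawley rats given 2 mg/kg intravenously; clearance, volume of distribution and elimination half-life derived from plasma profile.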

[3] = target: T2, Mast/stem cell growth factor receptor Kit (Homo sapiens, UniProt P10721); assay: Inhibition of c-KIT at 1 uM relative to control
T2 sequence (P10721 whole entry): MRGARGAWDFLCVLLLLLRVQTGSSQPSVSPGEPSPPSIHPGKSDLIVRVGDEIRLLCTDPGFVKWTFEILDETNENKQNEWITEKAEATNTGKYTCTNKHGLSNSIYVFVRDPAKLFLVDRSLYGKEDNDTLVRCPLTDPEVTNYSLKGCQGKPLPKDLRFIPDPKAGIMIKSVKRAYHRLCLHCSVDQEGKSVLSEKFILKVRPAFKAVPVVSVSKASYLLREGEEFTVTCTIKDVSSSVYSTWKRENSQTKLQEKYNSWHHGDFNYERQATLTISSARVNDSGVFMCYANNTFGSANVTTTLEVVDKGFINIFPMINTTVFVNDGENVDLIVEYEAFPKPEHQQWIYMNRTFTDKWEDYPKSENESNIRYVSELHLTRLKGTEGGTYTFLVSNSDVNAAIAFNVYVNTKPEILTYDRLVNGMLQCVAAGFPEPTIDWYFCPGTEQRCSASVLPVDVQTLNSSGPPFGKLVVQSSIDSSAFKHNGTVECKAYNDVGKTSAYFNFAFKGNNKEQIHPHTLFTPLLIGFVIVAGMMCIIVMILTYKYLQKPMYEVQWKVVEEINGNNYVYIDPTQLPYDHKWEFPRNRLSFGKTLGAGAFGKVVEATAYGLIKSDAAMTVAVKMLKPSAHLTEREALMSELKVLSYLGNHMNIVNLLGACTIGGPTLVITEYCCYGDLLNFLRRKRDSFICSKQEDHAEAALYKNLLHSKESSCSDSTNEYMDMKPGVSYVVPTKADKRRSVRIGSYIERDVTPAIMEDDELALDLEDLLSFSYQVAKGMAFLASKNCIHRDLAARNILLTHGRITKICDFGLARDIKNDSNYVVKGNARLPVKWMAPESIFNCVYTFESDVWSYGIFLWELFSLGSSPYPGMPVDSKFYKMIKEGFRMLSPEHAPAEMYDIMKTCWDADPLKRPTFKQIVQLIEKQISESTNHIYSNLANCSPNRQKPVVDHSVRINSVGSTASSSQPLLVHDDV

[4] = Tmax in Sprague-Dawley rat at 10 mg/kg, po; assay type: ADME, organism-based; parameters: dose 10 mg/kg, route oral; details: in vivo
Procedure, shortened: (§2)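 Sprague-Dawley rats dosed orally at 10 mg/kg as a solution in 1% Tween-80 in OralPlus (pH 2.2); bioavailability derived against 2 mg/kg iv dosing.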

[5] = Concentration of drug level in po dosed collagen-induced arthritis Lewis rat model after 24hrs; assay type: ADME, organism-based; details: in vivo, read-out: Drug uptake
Procedure, shortened: (§3)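 Lewis rats immunized intradermally with porcine type II collagen in incomplete Freund's adjuvant; dosing oral, once daily for 7 days from disease onset (days 10-12), vehicle 1% Tween-80 in Oraplus pH 2.2, doses 0.03-3.0 mg/kg. Paw diameter measured daily days 0-7; area under swelling curve used for percent inhibition versus vehicle; n = 8 rats/group. Exposure values interpolated.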

Liver microsomes [6] = assay: Metabolic stability in Sprague-Dawley rat liver microsomes assessed per mg of protein by LCMS in presence of NADPH; assay type: ADME, Microsome
Procedure, shortened: (§4)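 Test article 1 µM incubated with rat or human liver microsomes (0.1 mg/mL) in 66.67 mM potassium phosphate pH 7.4; NADPH 1 mM started reaction, blank without NADPH; stopped at 10 min with acetonitrile/0.05% formic acid; remaining parent quantified by LCMS; triplicates.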

Rattus norvegicus [7] = assay: AUC (0 to 24 hrs) in po dosed collagen-induced arthritis Lewis rat model; assay type: ADME, organism-based; parameters: time < 24 hr, route oral; details: in vivo; procedure, shortened: as §3
[8] = target: T3, Nuclear receptor subfamily 1 group I member 2 (Homo sapiens, UniProt O75469); assay: Activation of human PXR
T3 sequence (O75469 whole entry): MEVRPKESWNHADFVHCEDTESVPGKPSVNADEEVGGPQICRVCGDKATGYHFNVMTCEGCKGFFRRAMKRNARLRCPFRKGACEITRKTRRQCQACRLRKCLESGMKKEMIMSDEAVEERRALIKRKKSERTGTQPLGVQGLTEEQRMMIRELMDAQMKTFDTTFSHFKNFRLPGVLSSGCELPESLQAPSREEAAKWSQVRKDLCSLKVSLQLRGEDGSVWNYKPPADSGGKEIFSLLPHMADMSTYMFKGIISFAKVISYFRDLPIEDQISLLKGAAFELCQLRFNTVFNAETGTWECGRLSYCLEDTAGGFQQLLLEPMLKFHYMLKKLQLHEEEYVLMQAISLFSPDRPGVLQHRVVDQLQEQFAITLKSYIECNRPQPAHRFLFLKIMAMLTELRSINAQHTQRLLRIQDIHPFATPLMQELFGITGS

Liver microsomes [9] = assay: Metabolic stability in human liver microsomes assessed per mg of protein by LCMS in presence of NADPH; assay type: ADME, Microsome; procedure, shortened: as §4
Rattus norvegicus [10] = assay: Cmax in po dosed collagen-induced arthritis Lewis rat model; assay type: ADME, organism-based; parameters: route oral; details: in vivo; procedure, shortened: as §3
Rattus norvegicus [11] = assay: Antiinflammatory effect in po dosed collagen-induced arthritis Lewis rat model assessed as inhibition of paw swelling administered once a day for 7 days; assay type: functional; procedure, shortened: as §3
[12] = target: T1, Mitogen-activated protein kinase 14; assay: Inhibition of p38alpha at 1 uM relative to control
[13] = target: T4, Platelet-derived growth factor receptor beta (Homo sapiens, UniProt P09619); assay: Inhibition of PDGFRbeta at 1 uM relative to control
T4 sequence (P09619 whole entry): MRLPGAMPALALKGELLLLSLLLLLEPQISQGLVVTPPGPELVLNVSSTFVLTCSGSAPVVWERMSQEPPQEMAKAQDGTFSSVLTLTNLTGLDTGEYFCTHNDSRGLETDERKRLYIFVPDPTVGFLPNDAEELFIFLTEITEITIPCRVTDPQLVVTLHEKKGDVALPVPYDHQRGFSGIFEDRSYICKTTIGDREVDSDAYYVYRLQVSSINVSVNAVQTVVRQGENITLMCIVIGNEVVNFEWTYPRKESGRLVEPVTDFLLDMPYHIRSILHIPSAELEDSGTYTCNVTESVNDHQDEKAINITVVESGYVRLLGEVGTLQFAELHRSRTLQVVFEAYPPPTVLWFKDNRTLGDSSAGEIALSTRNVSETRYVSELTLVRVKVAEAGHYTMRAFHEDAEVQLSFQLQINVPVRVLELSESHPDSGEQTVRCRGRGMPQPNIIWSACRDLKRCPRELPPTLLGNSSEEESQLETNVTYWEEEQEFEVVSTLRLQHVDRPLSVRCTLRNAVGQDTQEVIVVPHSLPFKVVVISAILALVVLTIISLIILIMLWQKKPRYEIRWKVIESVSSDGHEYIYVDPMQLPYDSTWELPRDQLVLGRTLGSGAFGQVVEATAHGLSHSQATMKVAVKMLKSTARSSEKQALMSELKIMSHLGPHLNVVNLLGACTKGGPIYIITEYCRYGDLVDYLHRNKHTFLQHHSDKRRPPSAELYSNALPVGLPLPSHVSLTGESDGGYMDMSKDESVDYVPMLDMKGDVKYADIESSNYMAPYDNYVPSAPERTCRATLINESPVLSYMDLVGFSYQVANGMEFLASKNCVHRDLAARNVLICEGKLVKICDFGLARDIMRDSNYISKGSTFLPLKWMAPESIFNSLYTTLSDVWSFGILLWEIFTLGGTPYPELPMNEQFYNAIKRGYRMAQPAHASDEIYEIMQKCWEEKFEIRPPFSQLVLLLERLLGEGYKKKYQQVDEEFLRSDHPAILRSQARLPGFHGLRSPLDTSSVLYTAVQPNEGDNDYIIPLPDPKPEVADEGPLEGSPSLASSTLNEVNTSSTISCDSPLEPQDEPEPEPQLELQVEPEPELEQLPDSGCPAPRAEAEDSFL

Rattus norvegicus [14] = assay: Cmax in Sprague-Dawley rat at 10 mg/kg, po; assay type: ADME, organism-based; parameters: dose 10 mg/kg, route oral; details: in vivo; procedure, shortened: as §2
[15] = target: T5, Mitogen-activated protein kinase 11 (Homo sapiens, UniProt Q15759); assay: Inhibition of human recombinant GST-tagged p38beta-induced ATF2 phosphorylation
T5 sequence (Q15759 whole entry): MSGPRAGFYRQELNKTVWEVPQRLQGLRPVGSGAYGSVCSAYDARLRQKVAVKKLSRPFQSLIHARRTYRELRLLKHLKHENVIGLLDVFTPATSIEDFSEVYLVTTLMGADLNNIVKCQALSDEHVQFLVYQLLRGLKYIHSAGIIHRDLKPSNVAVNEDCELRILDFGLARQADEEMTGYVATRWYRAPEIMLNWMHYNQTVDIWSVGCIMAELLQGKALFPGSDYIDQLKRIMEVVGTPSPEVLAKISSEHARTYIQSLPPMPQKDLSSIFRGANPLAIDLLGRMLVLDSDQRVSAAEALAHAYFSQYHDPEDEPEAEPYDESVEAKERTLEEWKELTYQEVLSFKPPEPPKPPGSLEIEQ

[16] = target: T4, Platelet-derived growth factor receptor beta; assay: Inhibition of PDGFRbeta
Rattus norvegicus [17] = assay: Oral bioavailability in Sprague-Dawley rat at 10 mg/kg; assay type: ADME, organism-based; details: in vivo; procedure, shortened: as §2
[18] = target: T2, Mast/stem cell growth factor receptor Kit; assay: Inhibition of c-KIT
[19] = target: Voltage-gated inwardly rectifying potassium channel KCNH2 (Homo sapiens, UniProt Q12809); assay: Inhibition of human ERG by manual electrophysiology
Sequence of Voltage-gated inwardly rectifying potassium channel KCNH2 (Q12809 whole entry): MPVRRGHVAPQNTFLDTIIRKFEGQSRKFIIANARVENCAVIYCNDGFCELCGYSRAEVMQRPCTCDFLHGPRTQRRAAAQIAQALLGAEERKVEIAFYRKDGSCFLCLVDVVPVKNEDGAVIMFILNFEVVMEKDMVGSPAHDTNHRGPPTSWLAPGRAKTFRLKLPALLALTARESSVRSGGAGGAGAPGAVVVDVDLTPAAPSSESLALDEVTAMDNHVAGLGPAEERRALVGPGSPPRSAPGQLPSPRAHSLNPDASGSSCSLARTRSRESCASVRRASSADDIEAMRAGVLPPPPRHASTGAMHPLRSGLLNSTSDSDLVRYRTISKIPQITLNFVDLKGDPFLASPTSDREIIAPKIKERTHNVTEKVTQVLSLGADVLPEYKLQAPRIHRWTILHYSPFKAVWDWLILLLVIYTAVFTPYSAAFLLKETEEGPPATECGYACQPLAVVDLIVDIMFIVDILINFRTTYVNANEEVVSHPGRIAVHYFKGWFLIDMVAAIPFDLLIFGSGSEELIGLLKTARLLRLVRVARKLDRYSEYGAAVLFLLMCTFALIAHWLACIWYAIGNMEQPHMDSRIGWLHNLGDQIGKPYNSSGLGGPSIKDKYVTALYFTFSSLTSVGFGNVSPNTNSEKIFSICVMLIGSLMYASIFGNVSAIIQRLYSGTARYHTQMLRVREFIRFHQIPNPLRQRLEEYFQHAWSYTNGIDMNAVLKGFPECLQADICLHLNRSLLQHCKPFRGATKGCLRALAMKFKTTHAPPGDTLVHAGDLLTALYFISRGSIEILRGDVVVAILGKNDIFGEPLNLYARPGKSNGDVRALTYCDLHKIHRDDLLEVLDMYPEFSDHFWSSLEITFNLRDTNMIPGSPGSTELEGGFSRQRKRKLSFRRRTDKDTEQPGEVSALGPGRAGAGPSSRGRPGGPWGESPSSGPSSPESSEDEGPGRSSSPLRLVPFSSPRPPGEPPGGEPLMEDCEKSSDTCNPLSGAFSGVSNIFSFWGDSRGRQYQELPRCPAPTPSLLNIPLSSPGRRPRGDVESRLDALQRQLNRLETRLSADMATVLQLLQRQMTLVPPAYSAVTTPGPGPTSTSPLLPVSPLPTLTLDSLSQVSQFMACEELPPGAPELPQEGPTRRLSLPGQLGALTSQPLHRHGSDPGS

[20] = Elimination half life in Sprague-Dawley rat at 2 mg/kg, iv; assay type: ADME, organism-based; parameters: dose 2 mg/kg, route intravenous; details: in vivo; procedure, shortened: as §1
[21] = target: T5, Mitogen-activated protein kinase 11; assay: Inhibition of p38beta at 1 uM relative to control
[22] = Protein binding in Sprague-Dawley rat plasma; assay type: ADME, cell-free; details: read-out: PPB (converted)
Procedure, shortened: (§5)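 Plasma protein binding in rat or human plasma measured by ultrafiltration.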

[23] = Protein binding in human plasma; assay type: ADME, cell-free; details: read-out: PPB (converted); procedure, shortened: as §5

CNc1noc2c(-c3ccc4c(N5CCOC[C@H]5C)nncc4c3)c(C)ccc12
IC50 (THP-1): 1 nM | IC50 (Blood): 4.5 nM | Ki [1]: 0.3 nM | IC50 (Cytochrome P450 3A4): > 25000 nM

Cc1ccccc1-c1nncc2cc(-c3c(C)ccc4c(NC5CC5)noc34)ccc12
IC50 (THP-1): 0.4 nM | IC50 (Cytochrome P450 2D6): > 25000 nM | IC50 (Blood): 3.3 nM | Ki [1]: 0.4 nM | IC50 (Cytochrome P450 3A4): 1800 nM

Cc1ccc2c(NC3CC3)noc2c1-c1ccc2c(NC(C)C)nncc2c1
IC50 (THP-1): 0.4 nM | IC50 (Cytochrome P450 2D6): > 25000 nM | IC50 (Blood): 0.7 nM | Ki [1]: 0.5 nM | IC50 (Cytochrome P450 3A4): 5600 nM

CC(=O)N1CCN(c2nncc3cc(-c4c(C)ccc5c(NC6CC6)noc45)ccc23)[C@@H](C)C1
IC50 (THP-1): 0.8 nM | IC50 (Cytochrome P450 2D6): > 25000 nM | IC50 (Blood): 1.4 nM | Ki [1]: 0.8 nM

Cc1ccc2c(N)nsc2c1-c1ccc2c(N3CCOC[C@@H]3C)nncc2c1
IC50 (THP-1): 29 nM | IC50 (Blood): 50 nM | Ki [1]: 2 nM | IC50 (Cytochrome P450 3A4): 4000 nM

Cc1ccc2c(N)noc2c1-c1ccc2c(N3CCOC[C@@H]3C)nncc2c1
IC50 (THP-1): 3.6 nM | IC50 (Blood): 5.2 nM | Ki [1]: 0.3 nM | IC50 (Cytochrome P450 3A4): 12000 nM

CNc1noc2c(-c3ccc4c(N5CCOC[C@@H]5C)nncc4c3)c(C)ccc12
Vd [2]: 2.4 L/kg | IC50 (THP-1): 0.4 nM | inhibition [3]: < 50% | Tmax [4]: 1.7 h | concentration at 24 h [5]: 0.3 nM | Stability (Liver microsomes [6]): 120 µL/min | AUC (Rattus norvegicus [7]): 0.0224 µM·h | Activity [8]: Not Active | Stability (Liver microsomes [9]): 132 µL/min | Cmax (Rattus norvegicus [10]): 7 nM | IC50 (Blood): 3.3 nM | Activity (Rattus norvegicus [11]): Dose-dependent effect | ED50 (Rattus norvegicus [11]; 168 h): 0.05 mg/kg | Ki [1]: 0.4 nM | inhibition [12]: < 50% | inhibition [13]: < 50% | Cmax (Rattus norvegicus [14]): 1040 ng/mL | Ki [15]: 1.8 nM | IC50 [16]: 830 nM | F (Rattus norvegicus [17]): 67% | IC50 [18]: 1600 nM | IC50 [19]: 13000 nM | IC50 (Cytochrome P450 3A4): > 25000 nM | half-life [20]: 2.8 h | inhibition [21]: < 50% | fraction unbound [22]: 0.1 | fraction unbound [23]: 0.08

Cc1ccc2c(NC3CC3)noc2c1-c1ccc2c(N3CCOC[C@@H]3C)nncc2c1
IC50 (THP-1): 0.6 nM | IC50 (Cytochrome P450 2D6): > 25000 nM | IC50 (Blood): 1.3 nM | Ki [1]: 0.7 nM | IC50 (Cytochrome P450 3A4): 5600 nM

CNc1noc2c(-c3ccc4c(OC(C)C)nncc4c3)c(C)ccc12
IC50 (THP-1): 0.7 nM | IC50 (Blood): 7 nM | Ki [1]: 0.4 nM | IC50 (Cytochrome P450 3A4): > 25000 nM

CNc1noc2c(-c3ccc4c(NC(C)C)nncc4c3)c(C)ccc12
IC50 (THP-1): 0.7 nM | IC50 (Blood): 2.2 nM | Ki [1]: 0.5 nM | IC50 (Cytochrome P450 3A4): > 25000 nM

CC(=O)Nc1noc2c(-c3ccc4c(N5CCOC[C@@H]5C)nncc4c3)c(C)ccc12
IC50 (THP-1): 0.7 nM | IC50 (Blood): 2 nM | Ki [1]: 0.6 nM | IC50 (Cytochrome P450 3A4): > 25000 nM

CC(C)Nc1noc2c(-c3ccc4c(N5CCOC[C@@H]5C)nncc4c3)c(Cl)ccc12
IC50 (THP-1): 3.6 nM | IC50 (Blood): 15 nM | Ki [1]: 0.4 nM | IC50 (Cytochrome P450 3A4): 4500 nM

CC[C@H](C)Nc1nncc2cc(-c3c(C)ccc4c(NC)noc34)ccc12
IC50 (THP-1): 1.3 nM | IC50 (Blood): 2.1 nM | Ki [1]: 0.2 nM | IC50 (Cytochrome P450 3A4): > 25000 nM

CNc1noc2c(-c3ccc4c(C(C)C)nncc4c3)c(C)ccc12
IC50 (THP-1): 1.1 nM | IC50 (Blood): 3.4 nM | Ki [1]: 1.1 nM | IC50 (Cytochrome P450 3A4): > 25000 nM

CCNc1noc2c(-c3ccc4c(N5CCOC[C@@H]5C)nncc4c3)c(C)ccc12
IC50 (THP-1): 0.4 nM | IC50 (Blood): 2 nM | Ki [1]: 0.3 nM | IC50 (Cytochrome P450 3A4): 10000 nM

Cc1ccc2c(N)n[nH]c2c1-c1ccc2c(N3CCOC[C@@H]3C)nncc2c1
IC50 (THP-1): 120 nM | IC50 (Blood): 153 nM | Ki [1]: 16 nM

CNc1noc2c(-c3ccc4c(N5CCOC[C@@H]5C)nncc4c3)c(Cl)ccc12
IC50 (THP-1): 1.3 nM | IC50 (Blood): 3.3 nM | Ki [1]: 0.2 nM | IC50 (Cytochrome P450 3A4): 6000 nM
